Measured values: ChEMBL document CHEMBL1145455, “Cytotoxic withanolides from the flowers of Datura metel” (J Nat Prod, 2007)

Tests used:
Type in all cases: functional, cell-based
A549 = experiment: Cytotoxicity against human A549 cells after 48 hrs; settings: A549, 48 h
Summary of the method: (§1)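 MTT colorimetric assay. Cells were kept in RPMI-1640 with 10% fetal bovine serum at 37 °C, 5% CO2, humidified. They were seeded at 6 × 10^4 cells/mL and allowed to attach for 24 h. Diluted samples were then added for 48 h. MTT (0.5 mg/mL) was added for 3 h, and optical density was read at 550 nm.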

BGC-823 = experiment: Cytotoxicity against human BGC823 cells after 48 hrs; settings: BGC-823, 48 h; summary of the method: as §1
K562 = experiment: Cytotoxicity against human K562 cells after 48 hrs; settings: K562, 48 h; summary of the method: as §1

With C=C1C(=O)O[C@@H]2C[C@@]1(C)OC[C@H]2C1CC[C@H]2[C@@H]3C[C@H]4O[C@]45C[C@H](O)CC(=O)C5(C)[C@H]3CCC12C (stereo partly drawn) the IC50 (A549) was 1700 nM, the IC50 (BGC-823) was 1000 nM and the IC50 (K562) was 460 nM.
In the case of C=C1C(=O)O[C@@H]2C[C@@]1(C)OC[C@H]2C1CCC2C3C[C@H]4OC(=O)CC=CC4=C(C)C3CCC21C (stereo partly drawn) [1,10-SECO-WITHAMETELIN B], the IC50 (A549) is reported as over 10000 nM, the IC50 (BGC-823) is reported as over 10000 nM and the IC50 (K562) is reported as over 10000 nM.
With C=C1C(=O)O[C@@H]2C[C@@]1(C)OC[C@H]2C1CCC2C3C[C@H]4OC(=O)CC=CC4=C(C)C3C[C@@H](O)C21C (stereo partly drawn) [12BETA-HYDROXY-1,10-SECO-WITHAMETELIN B] the IC50 (A549) was over 10000 nM, the IC50 (BGC-823) was over 10000 nM and the IC50 (K562) was over 10000 nM.
Compound COc1cccc2c1C(=O)c1c(O)c3c(c(O)c1C2=O)C[C@@](O)(C(=O)CO)C[C@@H]3O[C@H]1C[C@H](N)[C@H](O)[C@H](C)O1 [DOXORUBICIN] has an IC50 (A549) of 750 nM, an IC50 (BGC-823) of 350 nM and an IC50 (K562) of 580 nM.
C=C1C(=O)O[C@@H]2C[C@@]1(C)OC[C@H]2C1CCC2C3C[C@H]4O[C@]45CC=CC(=O)C5(C)C3C[C@@H](O)C21C (stereo partly drawn) [WITHAMETELIN I] showed an IC50 (A549) of 1200 nM, an IC50 (BGC-823) of 1300 nM and an IC50 (K562) of 50 nM.
For C=C1C(=O)O[C@@H]2C[C@@]1(C)OC[C@H]2C1CCC2C3C[C@@H](O)[C@@]4(O)CC=CC(=O)C4(C)C3C[C@@H](O)C21C (stereo partly drawn) [WITHAMETELIN J], the IC50 (A549) was over 10000 nM, the IC50 (BGC-823) was 5200 nM and the IC50 (K562) was 2500 nM.
Work on C=C1C(=O)O[C@@H]2C[C@@]1(C)OC[C@H]2C1CCC2C3C[C@@H](O)C4=CC=CC(=O)C4(C)C3C[C@@H](O)C21C (stereo partly drawn) [WITHAMETELIN K] yielded an IC50 (A549) of 3500 nM, an IC50 (BGC-823) of 1900 nM and an IC50 (K562) of 120 nM.
Work on C=C1C(=O)O[C@@H]2C[C@]1(C)OC[C@H]2[C@H]1CC[C@H]2[C@@H]3CC=C4CC=CC(=O)[C@]4(C)[C@H]3C[C@@H](O)[C@]12C [WITHAMETELIN L] yielded an IC50 (A549) of 2000 nM, an IC50 (BGC-823) of 1600 nM and an IC50 (K562) of 550 nM.
In the case of C=C1C(=O)O[C@@H]2C[C@@]1(C)OC[C@H]2C1CCC2C3CC=C4C=CCC(=O)C4(C)C3C[C@@H](O)C21C (stereo partly drawn) [WITHAMETELIN M], the IC50 (A549) is reported as over 10000 nM, the IC50 (BGC-823) is reported as over 10000 nM and the IC50 (K562) is reported as over 10000 nM.
In the case of C=C1C(=O)O[C@@H]2C[C@@]1(C)OC[C@H]2C1CCC2C3C[C@H](O)[C@]4(O)CC=CC(=O)C4(C)C3CCC21C (stereo partly drawn) [WITHMETELIN O], the IC50 (A549) is reported as over 10000 nM, the IC50 (BGC-823) is reported as over 10000 nM and the IC50 (K562) is reported as over 10000 nM.
Compound CC1=C(CO[C@@H]2O[C@H](CO)[C@@H](O)[C@H](O)[C@H]2O)C(=O)O[C@@H]([C@@H](CO)C2CCC3C4C[C@@H](O)[C@@]5(O)CC=CC(=O)C5(C)C4CCC32C)C1 (stereo partly drawn) [WITHMETELIN P] has an IC50 (A549) of over 10000 nM, an IC50 (BGC-823) of over 10000 nM and an IC50 (K562) of over 10000 nM.
